Source: PubChem
An excerpt weighted towards active compounds, which were near 1.5% of everything screened.
SIAE primary – blocks human sialic acid acetylesterase; 370,000 compounds, 0.69% hits; SIAE FP-Rh probe binding, fluorescence polarization; AID 1053197; inhibition, % at 9.66 µM;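 active = inhibition above a cutoff: mean of compounds within the control limits plus 3 SD of those, cut at about 17% in these data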
TCR-CD3 inh – human TCR-CD3 binding inhibition; AID 651800; 360,000 compounds, 0.37% hits; TAMRA-labeled TCR probe fluorescence, biochemical; inhibition, % at 9.4 µM;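 note: recombinant mutant TCR 2C K166C tagged with TAMRA read by polarization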
DAGLB inhibitor – diacylglycerol lipase beta (human) inhibition | 340,000 compounds, 0.059% hits | inhibition, % at 5.17 µM | Q8NCG7 | HEK293T DAGLB membrane lysate, EnzChek fluorogenic substrate | AID 504411; in the data active = inhibition above about 34%
HTRA1 inhibitor – inhibitors of human serine peptidase HTRA1. Q92743. recombinant HTRA1, FP-rhodamine activity-based probe, fluorescence polarization. inhibition, % at 5.96 µM. 340,000 compounds, 0.5% hits; in the data active = inhibition above about 36%
ABHD4 inh – ABHD4 (mouse) inhibition, primary FP screen; Q8VD66; purified mABHD4, FP-Rh probe fluorescence polarization; inhibition, % at 8.92 µM; 370,000 compounds, 0.54% hits; AID 720543;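 active = inhibition exceeding the mean over every tested compound plus 3 SD, cut at about 30% in these data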
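assay system = mABHD4 protein | compound dosing = single nominal dose of 8.92 µM, 0.89% DMSO final | read-out basis = percent inhibition of probe binding, normalized to plate controls | schedule = Enzyme–compound pre-incubation 45 min, then probe 60 min, both 25 °C | detection = fluorescence polarization, excitation 525 nm, emission 598 nm, BODIPY TMR filters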
HTRA1 conf – confirmation of human HTRA1 inhibitors; shares compounds with HTRA1 inhibitor; recombinant HTRA1, FP-rhodamine activity-based probe, fluorescence polarization; inhibition, % at 5.96 µM; 1,600 compounds, 66% hits; AID 540248;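 active = mean inhibition over three repeats above a set limit taken from the earlier primary screen, cut at about 37% in these data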;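 note: inhibitors block probe binding so polarization drops and inhibition rises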
BSA TAMRA ctr – counter-screen for TCR-CD3 interaction inhibitors: BSA probe; TAMRA-labeled BSA probe fluorescence counterscreen; inhibition, % at 9.4 µM; 1,200 compounds, 10% hits; shares compounds with TCR-CD3 inh; in the data active = inhibition above about 23%
TCR-CD3 conf – confirmation of human TCR-CD3 interaction inhibitors; inhibition, % at 9.4 µM; shares compounds with TCR-CD3 inh; AID 652036; 1,200 compounds, 48% hits; TAMRA-labeled TCR probe fluorescence binding assay
ABHD4 confirm – confirmation of mouse ABHD4 inhibitors | 1,800 compounds, 55% hits | purified mABHD4, FP-Rh probe fluorescence polarization | shares compounds with ABHD4 inh | inhibition, % at 8.92 µM;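 active = mean inhibition across replicates above the hit cutoff set in the primary screen, cut at about 30% in these data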
SIAE inh conf – human SIAE inhibition, confirmation; inhibition, % at 9.66 µM; AID 1117263; SIAE FP-Rh activity-based probe, fluorescence polarization; 2,300 compounds, 13% hits; shares compounds with SIAE primary;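 active = mean inhibition of the replicates above the hit cutoff set in the primary screen, cut at about 17% in these data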;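 note: inhibitors lower polarization as more probe stays unbound to SIAE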
Numbers stand for hits; – = inactive; · = no result given. Cut-off read from the data, not from the text of the source, unless noted: active = inhibition above about 19%; inactive = the rest.

SMILES	SIAE primary	TCR-CD3 inh	DAGLB inhibitor	HTRA1 inhibitor	ABHD4 inh	HTRA1 conf	ABHD4 confirm	others
Cc1cc(N)ccc1-n1c(C)ccc1C	53.6	151.9	–	101.5	147.2	–	·	BSA TAMRA ctr=–;TCR-CD3 conf=–;SIAE inh conf=–
CN(C)c1cc2c(c(N(C)C)c1)C(=O)c1ccccc1C2=O	–	–	–	41	41	50	33
O=Cc1cc(N=Nc2ccccc2Cl)ccc1O	–	–	–	38	30	54	35
C=CCCN1[C@@H](Cc2ccccc2)COc2ccccc2S1(=O)=O	–	–	·	·	–	·	·
COc1ccccc1CNC(=O)COC(=O)c1ccco1	–	–	–	–	–	·	·
Cc1cc(C)c(S(=O)(=O)NCc2ccc3c(c2)cc(C)n3C)c(C)c1	39	71	–	60	55	–	–	BSA TAMRA ctr=30;TCR-CD3 conf=26;SIAE inh conf=–
Cc1ccnc(Nc2nc(-c3ccc(O)c(O)c3)cs2)c1	–	–	–	74	42	85	47
O=C(CSc1n[nH]c(-c2ccccc2)n1)c1ccc(O)c(O)c1	–	–	–	72	34	66	–
COC(=O)[C@]12CCCCC=C1N(Cc1ccc(OC)cc1)C(=O)[C@@H]2CC(=O)N1CCOCC1	–	·	·	·	–	·	·
CN(CCO)c1cccc2c1S(=O)(=O)N(Cc1cn(Cc3cccc(C(F)(F)F)c3)nn1)Cc1ccccc1O2	–	·	·	·	–	·	·
COc1cc(Nc2cc(C)n(-c3cc(OC)cc(OC)c3)c(=O)c2)cc(OC)c1	–	–	·	·	–	·	·
CCOC(=O)c1c(N)sc2c1CCCC2	–	–	–	–	–	·	·
Oc1ccc(NCc2cccc(OCc3ccc(F)cc3)c2)cc1	39.7	24.8	–	57.8	48.7	–	–	BSA TAMRA ctr=–;TCR-CD3 conf=–;SIAE inh conf=–
NS(=O)(=O)c1ccc(N/N=C/c2ccccc2C(=O)O)c([N+](=O)[O-])c1	–	–	–	–	–	·	·
Cc1cc2cc(CNC(=O)CCC(=O)O)ccc2n1C	–	–	–	–	–	·	·
O=C(CCl)N1c2ccccc2Oc2ccc3ccccc3c21	22	22	–	80	62	–	–	SIAE inh conf=–
COc1ccc(NS(=O)(=O)c2ccc3c(c2)[C@H]2C=CC[C@H]2[C@@H](c2ccc(C(=O)O)cc2)N3)cc1	28.9	–	–	56.5	44.1	52.8	61.0	SIAE inh conf=20.1
CC(=O)NC(c1ccc(C(C)C)cc1)c1ccc2cccnc2c1O (configuration not stated)	23.4	–	–	66.1	–	75.3	·	SIAE inh conf=28.9
COc1cc(/C=N/NC(=O)/C(=C\c2ccc([N+](=O)[O-])cc2)NC(=O)c2ccccc2)cc(OC)c1O	–	–	–	–	–	·	·
Cc1ccc(-n2c(SCC(=O)c3ccc4ccccc4c3)nnc2-c2cccnc2)cc1	–	·	·	·	–	·	·
Brc1ccc2nc(-c3ccc(CN4CCC(c5nc6ccccc6[nH]5)CC4)cc3)c(-c3ccccc3)nc2c1	–	–	·	·	–	·	·
Cc1cccc2c(N=Nc3ccc(S(=O)(=O)Nc4cccc(Cl)c4)cc3[N+](=O)[O-])c(O)[nH]c12	–	–	–	37	43	–	–
COc1cc(NCCCC(C)N)c2ncccc2c1 (configuration not stated)	44	62	–	62	47	–	–	BSA TAMRA ctr=–;TCR-CD3 conf=–
O=C1C=C(Nc2cccc3cccnc23)c2ccccc2C1=O	19.4	–	–	41.6	59.4	39.4	–	SIAE inh conf=–
COc1ccc(NC(=S)NC(NC(=O)/C=C/c2ccccc2)C(Cl)(Cl)Cl)cc1 (configuration not stated)	–	–	–	–	–	·	·
O=C(O)COc1ccc(/C=N/n2c(COc3ccccc3)nc3ccccc3c2=O)cc1	–	–	–	–	–	·	·
Nc1ccc(N2CCN(CCCCN3C(=O)C4CCCN4C3=O)CC2)cc1 (configuration not stated)	31	–	–	38	81	–	–	SIAE inh conf=–
